According to article PMC2570394 (Diabetes, 2008):
Read-outs that look alike come from different tables or passages of the source. Each block holds one compound with its values, some of them ahead of it.

Columns and labels:
[1] = system: normal rats; assay: Food intake and body weight during 6-day CB1 antagonist infusion in lean rats; format: in vivo, rat; details: 6 days; for body weight / food intake: lean rats
Summary of the method: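 Rats on standard chow received test compound for 6 days, either 3 or 5 μg/rat per day icv or 5 μg/rat per day s.c. Both routes used osmotic minipumps. Vehicle was isotonic saline with 0.3% Tween 80. Icv cannula placement was checked by drinking response to icv angiotensin II (5 ng/μl). Vehicle pair-fed rats got the treated group's daily intake before dark onset. Food intake and body weight were recorded daily. n=5–7, means ± SE.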

[2] = system: DIO rats; format: in vivo, rat; details: 6 days
[3] = system: DIO rats; assay: Plasma measurements after central or global CB1 blockade in DIO rats; format: in vivo; details: Central CB1 blockade, icv 5 μg/rat per day, 6 days, mean ± SE
Summary of the method: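 Diet-induced obese rats (45% high-fat diet, 8 weeks) got test compound 5 μg/rat per day icv for 6 days, alongside vehicle and pair-fed controls. Plasma glucose was measured by the glucose oxidase method, and nonesterified fatty acids by commercial kit. Corticosterone and insulin were measured by double-antibody radioimmunoassay. Means ± SE.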

[4] = format: in vivo, mice (C57BL/6J; details: male, C57BL/6J, mouse, ip, 10 mg/kg
[5] = system: DIO rats; assay: Triglyceride content in epididymal WAT and plasma of DIO rats; format: in vivo, rat; details: 6 days
Summary of the method: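 Diet-induced obese rats received test compound for 6 days, either 5 μg/day icv by minipump or 10 mg/kg per day i.p., alongside vehicle and pair-fed groups. Lipids were extracted from epididymal WAT. After the organic solvent was evaporated, triglyceride was measured enzymatically in duplicate. Plasma triglyceride was measured by commercial kit. n=5–7, means ± SE.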

[6] = system: normal rats; assay: Quantitative RT-PCR of lipid metabolism enzymes in WAT and liver of lean rats; format: in vivo, rat; details: 6 days
Summary of the method: (§1)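 Lean or diet-induced obese rats received 6-day treatment with vehicle and pair-fed controls. Epididymal WAT and liver were freeze-clamped and kept at −80°C. Real-time qPCR used SYBR Green, ~70 ng template cDNA and primers at 0.5 μmol/l final. Relative levels came from a standard curve and were normalised to ribosomal protein S29 in WAT and cyclophilin A in liver. n=5–7, means ± SE.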

[7] = system: DIO rats; format: in vivo, rat
Summary of the method: as §1

[8] = system: DIO rats; format: in vivo, rat; details: 6 days; remark: listed apart in the source
Summary of the method: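 Male Sprague-Dawley rats were fed a 45% high-fat diet for 8 weeks, then given vehicle or test compound for 6 days, with a vehicle pair-fed group. They were fasted overnight and anaesthetised with pentobarbital 50 mg/kg i.p. Clamps were run basal and insulin-stimulated (200 mU/ml) with D-[U-14C]glucose infusion (5 μCi/ml). A 2-deoxy-D-[1-3H]glucose bolus (30 μCi/rat) followed, and tissue 2-DG-6-P gave a utilisation index in ng/min/mg. n=5–7.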

[9] = system: diet-induced obese (DIO) mice; details: cited from earlier work
[10] = system: Zucker rats; details: cited from earlier work
[11] = system: isolated soleus muscle of ob/ob mice; details: cited from earlier work
[12] = system: rat; details: acute intracerebroventricular injection, 3 μg/rat per day; cited from earlier work
[13] = system: obese Zucker rats; details: 30 mg/kg, 8 weeks; cited from earlier work
[14] = system: CB1 receptor; details: by reducing food intake and increasing energy expenditure and fat oxidation; cited from earlier work
[15] = intracerebroventricular 3 μg/rat per day
[16] = intracerebroventricular 5 μg/rat per day
[17] = peripheral 5 μg/rat per day via subcutaneous minipumps
[18] = normal rats, icv 5 μg/day, similar in vehicle pair-fed group
[19] = ip 10 mg/kg, 6 days, independent of hypophagia

- Cmax ([4]; brain): 1010 ± 384 ng/g
- concentration at 25.1 h ([4]; brain): 186 ± 37.5 ng/g
- half-life ([4]; brain): 9.44 h
- Cmax ([4]; serum): 258 ± 58.9 ng/mL
- concentration at 25.1 h ([4]; serum): 20.5 ± 9.25 ng/mL
- half-life ([4]; serum): 6.33 h
Structure (SMILES): Cc1c(C(=O)NN2CCCCC2)nn(-c2ccc(Cl)cc2Cl)c1-c1ccc(Cl)cc1 [SR141716, Rimonabant]
- body weight [1, 15]: no effect
- food intake [1, 15]: no effect
- body weight [1, 16]: loss of body weight
- body weight [1, 17]: unable to detect changes
- food intake [1, 17]: unable to detect changes
- decrease in food intake ([1]; normal rats, intracerebroventricular 5 μg/rat per day): 17%
- decrease in food intake [2, 16]: 31%
- body weight ([2]; intracerebroventricular 5 μg/rat per day, mimicked by pair feeding): loss of body weight
- decrease in food consumption ([2]; intraperitoneal 10 mg/kg per day, P < 0.01): 40%
- Corticosterone (plasma) [3]: 59.77 ± 7.26 ng/mL
- Glucose (plasma) [3]: 3.78 ± 0.12 mmol/L
- Insulin (plasma) [3]: 0.58 ± 0.12 ng/mL
- Nonesterified fatty acids (plasma) [3]: 0.66 ± 0.13 mmol/L
- triglyceride levels in WAT ([5]; icv 5 μg/day): did not modify
- triglyceride levels in plasma ([5]; icv 5 μg/day): did not modify
- WAT triglyceride content ([5]; ip 10 mg/kg, not observed in vehicle pair-fed group): decreased
- WAT mRNA expression of lipid metabolism enzymes ([6]; lean rats, 5 μg/rat per day given peripherally): no change
- liver gene expression of key enzymes regulating triglyceride metabolism ([6]; lean rats, icv 5 μg/day): No significant difference
- WAT expression of CPT-1 [6, 18]: increased
- WAT expression of genes promoting lipogenesis and triglyceride storage (FAS, SCD-1, ACCα, LPL) [6, 18]: markedly reduced
- expression of hormone-sensitive lipase and adipose triglyceride lipase ([7]; WAT, drug treatment (data not shown)): not modified
- WAT CPT-1 expression ([7]; icv 5 μg/day, 6 days): trend toward an increase
- WAT SCD-1 expression ([7]; icv 5 μg/day, 6 days, also present in pair-fed group): decrease
- liver SCD-1 expression ([7]; icv 5 μg/day, 6 days, similar decrease in vehicle pair-fed animals): decreased
- liver gene expression of lipid metabolism enzymes ([7]; ip 10 mg/kg, 6 days): No modification
- liver expression of glucose-6-phosphatase ([7]; ip 10 mg/kg, 6 days, also in vehicle pair-fed group): marked decrease
- WAT CPT-1 expression [7, 19]: increase
- WAT SCD-1 expression [7, 19]: decrease
- overall insulin sensitivity ([8]; icv 5 μg/day): failed to elicit any change
- glucose infusion rate (GIR) ([8]; icv 5 μg/day, vs vehicle): identical
- glucose uptake in skeletal muscle and WAT ([8]; icv 5 μg/day, vs vehicle): identical
- hepatic glucose production (HGP) ([8]; icv 5 μg/day, vs vehicle): identical
- overall insulin sensitivity ([8]; ip 10 mg/kg): enhanced
- hepatic glucose production (HGP) ([8]; ip 10 mg/kg, comparable in vehicle pair-fed rats): suppressed
- glucose utilization by adipose tissue ([8]; ip 10 mg/kg, food-independent effect): increased
- glucose infusion rate (GIR) ([8]; ip 10 mg/kg, similar increase in vehicle pair-fed group): higher
- body weight [9]: maintained reduction
- food intake [9]: transient suppression
- body weight [10]: maintained reduction
- food intake [10]: transient suppression
- glucose uptake [11]: increases
- food intake [12]: decreases
- hepatic lipid metabolism [13]: food intake–independent effect

Structure (SMILES): C[C@H](NC(=O)C(C)(C)Oc1ccc(C(F)(F)F)cn1)[C@@H](Cc1ccc(Cl)cc1)c1cccc(C#N)c1 [taranabant]
- body weight [14]: weight loss
